Values joined by “and” are separate entries in the source; they are usually repeats but may differ in a detail not shown here. Identical values can stand only once.
system: HEK-293T; test: Multiplex assay against HEK293T; assay type: toxicity, cell-based; conditions: human, 12 h, 1 µM, compound concentration 1 uM
Method in brief: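 With compound added, live cells were imaged on a CQ1 microscope at 37°C and 5% CO2; staining with Hoechst33342, BioTracker Green Microtubule Cytoskeleton Dye, MitoTracker Red and Annexin V Alexa Fluor 680 had been done at seeding. The CellPathfinder machine-learning gating scheme split cells into Hoechst high-intensity objects or normal cells, normal cells into healthy, pyknosed or fragmented nuclei, and pyknosed cells into mitotic or apoptotic. The tubulin, mitochondrial-mass and membrane-permeability phenotypes are per cents of healthy-nucleus cells.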

Compound | Population Apoptotic (%) | Population Fragmented Nuclei (%) | Population Hoechst High Intensity Objects (%) | Population Membrane Permeable-Phenotype (%) | Population Mitochondria Different-Phenotype (%) | Population Mitotic Cells (%) | Population Normal (%) | Population Pyknosed Nuclei (%) | Population Tubulin-Different-Phenotype (%) | Total Cell Count
Cl.Cl.N#Cc1ccc(O[C@@H]2c3ccccc3C[C@H]2N2CCC[C@@H](N)C2)c(Cl)c1 | 8.75% and 10.31% | 2.35% and 6.14% | 0% | 1.16% and 0% | 36.63% and 30% | 91.25% and 89.69% | 100% | 47.06% and 85.09% | 26.16% and 50% | 340 and 114
COc1ccc2nc3ccc(OC)cc3c(SCCCN)c2c1.Cl | 9.64% and 17.91% | 1.39% and 4.49% | 0.55% and 0% | 1.06% and 0% |  | 90.36% and 82.09% | 99.45% and 100% | 46.24% and 85.9% | 5.85% and 13.33% | 361 and 156

same assay, conditions: human, 12 h, 10 µM, compound concentration 10 uM

Compound | Population Apoptotic (%) | Population Fragmented Nuclei (%) | Population Healthy Nuclei (%) | Population Hoechst High Intensity Objects (%) | Population Membrane Permeable-Phenotype (%) | Population Mitochondria Different-Phenotype (%) | Population Mitotic Cells (%) | Population Normal (%) | Population Pyknosed Nuclei (%) | Population Tubulin-Different-Phenotype (%)
Cl.Cl.N#Cc1ccc(O[C@@H]2c3ccccc3C[C@H]2N2CCC[C@@H](N)C2)c(Cl)c1 | 22.15% and 32.8% | 4.33% and 4.76% | 27.27% and 10.2% | 0.86% and 0% | 0% and 13.33% | 28.57% and 33.33% | 77.85% and 67.2% | 99.14% and 100% | 68.4% and 85.03% | 71.43% and 93.33%
COc1ccc2nc3ccc(OC)cc3c(SCCCN)c2c1.Cl | 19.66% and 51.55% | 81.39% and 89.94% | 8.58% and 2.44% | 3.16% and 0.62% | 0% and 3.23% | 15% and 9.68% | 80.34% and 48.45% | 96.84% and 99.38% | 10.03% and 7.63% | 31% and 48.39%

same assay, conditions: human, 12 h, 10 µM, compound concentration 10 uM

Compound | Total Cell Count
Cl.Cl.N#Cc1ccc(O[C@@H]2c3ccccc3C[C@H]2N2CCC[C@@H](N)C2)c(Cl)c1 | 233 and 147
COc1ccc2nc3ccc(OC)cc3c(SCCCN)c2c1.Cl | 1204 and 1280

same assay, conditions: human, 24 h, 1 µM, compound concentration 1 uM

Compound | Population Apoptotic (%) | Population Fragmented Nuclei (%) | Population Hoechst High Intensity Objects (%) | Population Membrane Permeable-Phenotype (%) | Population Mitochondria Different-Phenotype (%) | Population Mitotic Cells (%) | Population Normal (%) | Population Pyknosed Nuclei (%) | Population Tubulin-Different-Phenotype (%) | Population Healthy Nuclei (%)
Cl.Cl.N#Cc1ccc(O[C@@H]2c3ccccc3C[C@H]2N2CCC[C@@H](N)C2)c(Cl)c1 | 26.62% and 47.67% | 1.19% and 8.11% | 0.2% and 0% | 2.03% and 0% | 30.14% and 50% | 73.38% and 52.33% | 99.8% and 100% | 30.5% and 77.48% | 42.9% and 56.25% | 
COc1ccc2nc3ccc(OC)cc3c(SCCCN)c2c1.Cl | 11.89% and 22.43% | 1.64% and 2.45% | 0% and 0.61% | 1.51% and 3.85% | 22.86% and 15.38% | 88.11% and 77.57% | 100% and 99.39% | 26% and 65.64% | 16.33% and 11.54% | 72.36% and 31.9%

same assay, conditions: human, 24 h, 10 µM, compound concentration 10 uM

Compound | Population Apoptotic (%) | Population Fragmented Nuclei (%) | Population Hoechst High Intensity Objects (%) | Population Membrane Permeable-Phenotype (%) | Population Mitochondria Different-Phenotype (%) | Population Mitotic Cells (%) | Population Normal (%) | Population Pyknosed Nuclei (%) | Population Tubulin-Different-Phenotype (%) | Total Cell Count
Cl.Cl.N#Cc1ccc(O[C@@H]2c3ccccc3C[C@H]2N2CCC[C@@H](N)C2)c(Cl)c1 | 63.58% and 76.03% | 3.91% and 5.04% | 1.16% and 0% | 1.05% and 9.09% | 72.63% and 63.64% | 36.42% and 23.97% | 98.84% and 100% | 58.98% and 87.05% | 93.68% and 90.91% | 259 and 139
COc1ccc2nc3ccc(OC)cc3c(SCCCN)c2c1.Cl | 66.98% and 59.74% | 80.88% and 91.28% | 1.74% and 0.85% | 2.27% and 2.22% | 31.06% and 15.56% | 33.02% and 40.26% | 98.26% and 99.15% | 8.51% and 5.5% | 37.88% and 35.56% | 1267 and 1411

same assay, conditions: human, 24 h, 10 µM, compound concentration 10 uM

Compound | Population Healthy Nuclei (%)
COc1ccc2nc3ccc(OC)cc3c(SCCCN)c2c1.Cl | 10.6% and 3.22%

same assay, conditions: human, 48 h, 1 µM, compound concentration 1 uM

Compound | Population Fragmented Nuclei (%) | Population Healthy Nuclei (%) | Population Hoechst High Intensity Objects (%) | Population Membrane Permeable-Phenotype (%) | Population Mitochondria Different-Phenotype (%) | Population Mitotic Cells (%) | Population Normal (%)
Cl.Cl.N#Cc1ccc(O[C@@H]2c3ccccc3C[C@H]2N2CCC[C@@H](N)C2)c(Cl)c1 | 2.55% and 7.63% | 83.85% and 39.83% | 0.11% and 0% | 7.35% and 0% | 44.61% and 70.21% | 90.62% and 66.13% | 99.89% and 100%
COc1ccc2nc3ccc(OC)cc3c(SCCCN)c2c1.Cl | 3.15% and 5.62% | 85.43% and 51.69% | 0.08% and 0.56% | 4.52% and 2.17% | 15.94% and 31.52% | 95.17% and 75% | 99.92% and 99.44%

same assay, conditions: human, 48 h, 10 µM, compound concentration 10 uM

Compound | Population Apoptotic (%) | Population Fragmented Nuclei (%) | Population Healthy Nuclei (%) | Population Hoechst High Intensity Objects (%) | Population Membrane Permeable-Phenotype (%) | Population Mitochondria Different-Phenotype (%) | Population Mitotic Cells (%) | Population Normal (%) | Population Pyknosed Nuclei (%) | Population Tubulin-Different-Phenotype (%)
Cl.Cl.N#Cc1ccc(O[C@@H]2c3ccccc3C[C@H]2N2CCC[C@@H](N)C2)c(Cl)c1 | 63.04% and 79.59% | 2.57% and 5.97% | 58% and 20.9% | 1.69% and 0.74% | 1.48% and 7.14% | 95.07% and 92.86% | 36.96% and 20.41% | 98.31% and 99.26% | 39.43% and 73.13% | 30.05% and 89.29%
COc1ccc2nc3ccc(OC)cc3c(SCCCN)c2c1.Cl | 52.58% and 29.51% | 73.59% and 92.69% |  | 4.79% and 2.09% | 4.62% and 6.67% | 54.23% and 53.33% | 47.42% and 70.49% | 95.21% and 97.91% | 7.17% and 4.2% | 

same assay, conditions: human, 48 h, 10 µM, compound concentration 10 uM

Compound | Total Cell Count
Cl.Cl.N#Cc1ccc(O[C@@H]2c3ccccc3C[C@H]2N2CCC[C@@H](N)C2)c(Cl)c1 | 356 and 135
COc1ccc2nc3ccc(OC)cc3c(SCCCN)c2c1.Cl | 1420 and 1482
